What all share (type): functional, cell-based
Test [1] relates to HCT-116. Briefly: Anticancer activity against human HCT116 cells after 24 hrs by MTT assay. The note with it: HCT-116, 24 h. Put shortly: (§1)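 Cells maintained in RPMI-1640 with 10% heat-inactivated FBS and 1% penicillin/streptomycin. Seeded at 4.0 × 10³ cells/well for 12 h, then exposed to compounds over a 10 nM–1 mM range for 24 h. MTT added to 0.5 mg/ml final for 30 min. Cells washed twice in PBS and lysed in DMSO. Absorbance read at 570 nm; IC50 reported.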

In test [2] the test system is LNCaP. Briefly: Anticancer activity against human LNCAP cells after 24 hrs by MTT assay. In a few lines: as §1
A general note: Tetrazolium dyes change colour on reduction, which living cells bring about.

The test system of test [3] is MCF7. Briefly: Anticancer activity against human MCF7 cells after 24 hrs by MTT assay. The note with it: MCF7, 24 h. Put shortly: as §1
In test [4] the test system is DU-145. Put plainly: Anticancer activity against human DU145 cells after 24 hrs by MTT assay. The following applies: DU-145, 24 h. In a few lines:
as §1

Test [5] is described as follows: Anticancer activity against human MDA231 cells after 24 hrs by MTT assay. The following applies: MDA-MB-231, 24 h. Put shortly:
as §1

Test [6] relates to PC-3. Briefly: Anticancer activity against human PC3 cells after 24 hrs by MTT assay. The note with it: PC-3, 24 h. In a few lines:
as §1

Test [7] deals with MIA PaCa-2. Put plainly: Anticancer activity against human MIAPaCa2 cells after 24 hrs by MTT assay. The following applies: MIA PaCa-2, 24 h. Put shortly: as §1

The structures appear in SMILES notation.

A word on the IC50: it is the concentration that gives 50% inhibition. Lower therefore signals greater potency.

On to `Fc1ccc(-c2nc(-c3ccccc3)no2)cc1`, for which the IC50 in test [1] is greater than 1000 µM; in test [2], 23.7 µM; in test [3] it was greater than 1000 µM; in test [4], greater than 1000 µM; in test [5], greater than 1000 µM; in test [6], greater than 1 mM. This compound came in with an IC50 in test [7] greater than 1000 µM.
Regarding `COc1ccc(-c2noc(-c3ccc(F)cc3)n2)cc1O`, the IC50 in test [1] was greater than 1000 µM; in test [2], greater than 1000 µM; in test [3] it was greater than 1000 µM; in test [4] it was greater than 1000 µM; in test [5], greater than 1000 µM; in test [6], greater than 1 mM. This compound showed an IC50 in test [7] of 351 µM.
For `COc1ccc(-c2noc(C3CCCN3)n2)cc1OC1CCCC1` (stereo not drawn), the IC50 in test [1] is 185 µM; in test [2], 0.043 µM; in test [3] it was greater than 1000 µM; in test [4] it was 242 µM; in test [5], 212 µM; in test [6], greater than 1 mM. Further, the IC50 in test [7] was 19.5 µM.
Consider `COc1ccc(-c2noc(-c3ccc(F)cc3)n2)cc1OC1CCCC1`, for which the IC50 in test [1] is 210 µM; in test [2], 87.9 µM; in test [3], 3.88 µM; in test [4], 20.7 µM; in test [5], 55.5 µM; in test [6] it was greater than 1 mM. In addition, in test [7], the IC50 was 6.09 µM.
On to `COc1ccc(-c2noc(-c3ccncc3)n2)cc1OC1CCCC1`, for which the IC50 in test [1] is greater than 1000 µM; in test [2], greater than 1000 µM; in test [3] it was greater than 1000 µM; in test [4], greater than 1000 µM; in test [5], 240 µM; in test [6], greater than 1 mM. This compound yielded an IC50 in test [7] of 9.33 µM.
In the case of `COc1ccc(-c2noc(CC(C)=O)n2)cc1OC1CCCC1`, the IC50 was 185 µM in test [1]; 28.3 µM in test [2]; 174 µM in test [3]; 302 µM in test [4]; 53.3 µM in test [5]; greater than 1 mM in test [6]. Besides, the IC50 in test [7] was found to be 3.01 µM.
As for `COc1ccc(-c2noc(C3CCNCC3)n2)cc1OC1CCCC1`, the IC50 in test [1] was 1.54 µM; in test [2], 0.01 µM; in test [3], 3.88 µM; in test [4] it was 0.057 µM; in test [5], 0.37 µM; in test [6], greater than 1 mM. In addition, the IC50 in test [7] was found to be 0.54 µM.
As to `COc1ccc(-c2noc(Cc3c[nH]c4ccccc34)n2)cc1OC1CCCC1`, the IC50 in test [1] is greater than 1000 µM; in test [2], greater than 1000 µM; in test [3], greater than 1000 µM; in test [4], greater than 1000 µM; in test [5], greater than 1000 µM; in test [6], greater than 1 mM. Moreover, half-maximal inhibition in test [7] (IC50) was put at 9.56 µM.
For `c1ccc(-c2noc(-c3ccncc3)n2)cc1`, the IC50 is greater than 1000 µM in test [1]; 710 µM in test [2]; greater than 1000 µM in test [3]; 657 µM in test [4]; greater than 1000 µM in test [5]; greater than 1 mM in test [6]. This compound yielded an IC50 in test [7] of 497 µM.
For `COc1ccc(-c2noc(-c3ccccc3)n2)cc1OC1CCCC1`, the IC50 is greater than 1000 µM in test [1]; greater than 1000 µM in test [2]; greater than 1000 µM in test [3]; greater than 1000 µM in test [4]; greater than 1000 µM in test [5]; greater than 1 mM in test [6]. In test [7], this compound gave an IC50 greater than 1000 µM.
For `COc1ccc(-c2noc(-c3ccc(Cl)cc3)n2)cc1OC1CCCC1`, the IC50 in test [1] was greater than 1000 µM; in test [2], 20.8 µM; in test [3], 174 µM; in test [4], 122 µM; in test [5], 396 µM; in test [6], greater than 1 mM. Moreover, the IC50 in test [7] came to 0.74 µM.
Take `COc1ccc(-c2noc(-c3cccnc3)n2)cc1OC1CCCC1`: the IC50 in test [1] is greater than 1000 µM; in test [2], greater than 1000 µM; in test [3] it was greater than 1000 µM; in test [4], greater than 1000 µM; in test [5], greater than 1000 µM; in test [6] it was greater than 1 mM. The same compound had an IC50 in test [7] greater than 1000 µM.
On to `COc1cc(-c2noc(-c3ccncc3)n2)ccc1OCc1ccccc1`, for which the IC50 in test [1] is greater than 1000 µM; in test [2] it was greater than 1000 µM; in test [3], greater than 1000 µM; in test [4], greater than 1000 µM; in test [5], greater than 1000 µM; in test [6], greater than 1 mM. The IC50 in test [7] was greater than 1000 µM.
Turning to `COc1ccc(-c2noc(-c3ccc(O)cc3)n2)cc1OC1CCCC1`, the IC50 in test [1] came to 0.27 µM; in test [2], 0.86 µM; in test [3], 0.39 µM; in test [4] it was 0.78 µM; in test [5] it was 0.31 µM; in test [6], 0.162 mM. Besides, in test [7], half-maximal inhibition (IC50) was put at 0.48 µM.

These data come from ChEMBL document CHEMBL1151891, “Synthesis and anticancer activities of novel 3,5-disubstituted-1,2,4-oxadiazoles” (Bioorg Med Chem Lett, 2009).
